From PubChem BioAssay
Most compounds without a hit are left out; they make up all but 3.7% or so of the library.
FGF22 binding: FGF22 (human) thermal shift binding | Q9HCT0 | recombinant FGF22 thermal shift, SYPRO orange fluorescence; percent of sucrose octasulfate shift, DMSO zero | activity (Tm shift, normalised), % at 9.99 µM | 340,000 tested, 1.5% active | AID 651658;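 active = mean Tm shift, scaled 0 neutral to 100 positive control, at about 1.3% or above, every replicate too, limit read from the data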
F508del corr: CFTR F508del correction in bronchial cells; activity (quench increase), % at 7.58 µM; CFBE cells, YFP halide quenching; stimulated with forskolin plus potentiator P3; % fluorescence drop versus neutral controls; 350,000 tested, 0.36% active;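 active = mean added fluorescence quench of at least 8% versus neutral control, with both replicates also reaching 8%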;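 also: cells transiently co-express mutant CFTR-F508del with the halide-sensitive YFP; corrector assay measuring rescue of mutant channel to the surface after 24 h compound exposure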
ERAP1 inh: ERAP1 (human) enzyme inhibition. Q9NZ08. 340,000 tested, 0.15% active. recombinant ERAP1, Leu-AMC fluorescence, 60 min. inhibition, % at 10.7 µM;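 active = mean replicate inhibition of at least 30%, or all replicates individually reaching that 30% level; inactive = mean below 30% and not every replicate reaching it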;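 also: 0% = neutral control wells and 100% = L-leucinethiol positive control wells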
E-selectin induc: E-selectin induction on HUVECs; HUVEC E-selectin immunofluorescence imaging; normalized: neutral wells 0, TNF-alpha wells 100; activation, % at 7.58 µM; 260,000 tested, 0.37% active;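 active = mean E-selectin-positive cell signal at least 10% of the positive control, reached in at least 60% of replicates, without over 20% cell loss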
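assay system = HUVEC, human umbilical vein endothelial cells | input = 3,000 HUVEC seeded per well | medium = EGM-2 growth medium on 0.1% gelatin-coated wells | dosing = one compound dose added by pin transfer | signal = immunofluorescence imaging | read-out basis = % PE-positive cells | control set = TNF-alpha, DMSO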
DENV2 CPE rescue: DENV2-induced cell death inhibition. DENV2-infected cells, cytopathic effect rescue, plate reader. CPE inhibition, % at 9.99 µM. 350,000 tested, 1.7% active. AID 651640; in the data active = CPE inhibition above about 20%, passing the limit was not always enough; tested in BHK-21 cells;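 also: 0% = median of neutral control wells and 100% = median of positive control wells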
* = called active by the depositor; ? = inconclusive; . = no result given.

SMILES	FGF22 binding	F508del corr	ERAP1 inh	E-selectin induc	DENV2 CPE rescue
O=C(COC(=O)c1cccc(O)c1)NCc1ccc2c(c1)OCO2	0	-4	0	1	-7
COc1cc(/C=C2\C(=N)N3N=C(S(C)(=O)=O)SC3=NC2=O)ccc1OCCOc1ccc(C)cc1	1	1	0	0	-2
CC(C)CC#Cc1cnc2c(c1)C(=O)N([C@H](C)CO)C[C@H](C)[C@@H](CN(C)Cc1ccccc1F)O2	0	-1	3	0	8
O=C(Nc1ccccc1)c1cc(S(=O)(=O)N2CCCCC2)ccc1N1CCOCC1	0	-3	-1	.	0
Cc1ccc(N/C=C2\CCCCC2=O)c(C)c1	0	.	2	.	6
COc1ccc(C#Cc2ccc([C@H]3[C@H]4CN(C(=O)Nc5ccccc5)CCCCN4[C@H]3CO)cc2)cc1	-1	1	4	-1	-2
O=C(NCc1ccccc1)C(c1ccc(C(F)(F)F)cc1)n1c(=O)c(-c2cc3ccccc3[nH]2)nc2ccccc21 (configuration not stated)	0	2	.	1	38*
CCCCC(=NCCc1c(C)[nH]c2ccccc12)C1=C(O)CC(c2ccccc2)CC1=O (configuration not stated)	0	8.6*	10	.	18
O=C(NC(=S)Nc1cccc2ncccc12)c1ccco1	0	1	-6	0	0
COc1cccc(C(=O)Nc2cc(S(=O)(=O)N3CCCCC3)ccc2OC)c1	43*	-3	1	0	-4
C[C@@H]1CCCCO[C@H](CN(C)S(=O)(=O)c2ccc(Cl)cc2)[C@H](C)CN([C@@H](C)CO)C(=O)c2cc(NC(=O)Nc3ccc4c(c3)OCO4)ccc2O1	0	-4	-1	0	34*
Nc1ncc(-n2cncn2)c(-c2ccccc2)n1	43*	-3	-7	0	.
C[C@@H]1CN([C@@H](C)CO)C(=O)c2cc(N(C)C)ccc2O[C@@H]1CN(C)S(=O)(=O)c1ccc(Cl)cc1	-1	2	1	.	3
C[C@@H]1CN([C@@H](C)CO)S(=O)(=O)c2ccc(/C=C/c3ccccc3)cc2O[C@H]1CN(C)C(=O)NC1CCCC1	0	2	0	7	13
CC[N+](C)(CC)CC(=O)OCC1C(C)C=C(C)CC1C (configuration not stated)	0	0	106*	0	-3
OC1(CC#CCN2CCCCC2)c2ccccc2-c2ccccc21	0	-3	-7	.	-2
COc1ccc(S(=O)(=O)Nc2ccc3c(c2)C(=O)N([C@H](C)CO)C[C@H](C)[C@H](CN(C)C(=O)CCCN(C)C)OCCCC[C@H](C)O3)cc1	0	-1	-3	0	22*
CCOC(=O)c1[nH]c2ccccc2c1NC(=O)c1ccc2c(c1)OCO2	0	-3	-4	0	40*
CC(=O)N(c1ccccc1C)S(=O)(=O)c1ccc(Cl)cc1	43*	3	0	.	-3
C[C@@H](NC(=O)[C@H]1[C@H](CO)[C@H]2Cn3c(cccc3=O)[C@H]2N1CC1CCCCC1)c1ccccc1	.	2	0	-1	24*
CN(C(=O)COC(=O)c1cccc(F)c1)c1ccccc1	0	0	-9	1	15
CN(C)C(=O)c1cccc(-c2ccccc2[C@@H]2[C@H](C#N)N(C(=O)C3CCCCC3)[C@H]2CO)c1	0	-1	-3	0	73*
C[C@@H]1CN([C@H](C)CO)C(=O)c2cccc(N(C)C)c2O[C@H]1CN(C)Cc1ccncc1	0	1	0	0	20*
O=C(C1=C[C@H](C2CC2)C[C@H](OCCCCO)O1)N1CCN(Cc2ccc3c(c2)OCO3)CC1	0	1	-3	0	1
Cc1ccc(CNC(=S)NC2CCC(C(C)(C)C)CC2)cc1 (configuration not stated)	0	1	-5	-1	?
COC(=O)CCC(=O)OC1(C)C(=O)C2=CN(Cc3ccc(OC)cc3)C(c3ccc(OC)cc3)=CC2=C(Br)C1=O (configuration not stated)	0	-3	1	0	23*
O=C1CCC/C(=N/Nc2ccc(Cl)cc2)C1	44*	2	0	8	-1
